In ChEMBL document CHEMBL6092225, “Design, Synthesis, and Biological Evaluation of [1,2,5]Oxadiazolo[3,4-b]pyridin-7-ol as Mitochondrial Uncouplers for the Treatment of Obesity and Metabolic Dysfunction-Associated Steatohepatitis” (J Med Chem, 2024):
Active and inactive are the calls of the source. The calls are words filed in the database; no cut-off is given here.

Key:
L6 [1] = assay: (§1) Induction of oxygen consumption rate in rat L6 cells upto 200 uM measured for 90 mins by Seahorse assay relative to BAM15; format: functional
[2] = Induction of oxygen consumption rate in rat L6 cells measured for 90 mins by Seahorse assay; format: functional, cell-based
[3] = as §1; format: functional; details: 1.5 h, up to 200 µM
[4] = Toxicity in C57BL/6 mouse assessed as drug tolerance upto 1000 mg/kg, po measured for 24 hrs; format: organism-based; details: in vivo
Outline: (§2)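 Male C57BL/6 mice, 9 weeks old, given vehicle or compound at 30, 100, 300 or 1000 mg/kg by single oral gavage. Monitored 24 h after dosing for core temperature by rectal probe, body weight and food intake. n = 3, mean ± SEM.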

Mus musculus [5] = assay: Anti-obesity activity in diet-induced Gubra-Amylin NASH C57BL/6 mouse model of MASH assessed as decrease in NAFLD activity score at 200 mg/kg, po for 4 weeks; format: functional, organism-based
Outline: (§3)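 Male C57BL/6 mice, GAN diet from 5/6 weeks old for 33 weeks, then single-housed and stratified by baseline body weight and body composition. Fed GAN diet alone or GAN diet admixed with compound at 200 mg/kg for 4 weeks, fresh compound daily. Body weight and food intake measured daily, body composition weekly by EchoMRI, organs weighed at end.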

[6] = Toxicity in C57BL/6 mouse assessed as change in appetite at 30 to 1000 mg/kg, po measured for 24 hrs; format: organism-based; details: in vivo, dose 30-1000 mg/kg; outline: as §2
Mus musculus [7] = assay: Anti-obesity activity in diet-induced Gubra-Amylin NASH C57BL/6 mouse model of MASH assessed as decrease in fat mass at 200 mg/kg, po for 4 weeks by EchoMRI analysis; format: functional, organism-based
Outline: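 Male C57BL/6 mice kept on GAN diet for 33 weeks, then fed GAN diet with or without compound admixed at 200 mg/kg daily for 4 weeks. Fat and lean mass measured weekly by EchoMRI.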

Mus musculus [8] = assay: Effect on fibrosis stage of liver in diet-induced Gubra-Amylin NASH C57BL/6 mouse model of MASH at 200 mg/kg, po for 4 weeks; format: functional, organism-based
[9] = Toxicity in C57BL/6 mouse assessed as change in body weight at 30 to 1000 mg/kg, po measured for 24 hrs; format: organism-based; details: in vivo, dose 30-1000 mg/kg; outline: as §2
[10] = Toxicity in C57BL/6 mouse assessed as change in body temperature at 30 to 1000 mg/kg, po measured for 24 hrs; format: organism-based; details: in vivo, dose 30-1000 mg/kg; outline: as §2
Mus musculus [11] = assay: Effect on liver mass in diet-induced Gubra-Amylin NASH C57BL/6 mouse model of MASH at 200 mg/kg, po for 4 weeks; format: functional, organism-based; outline: as §3
Mus musculus [12] = assay: Effect on calorie intake in diet-induced Gubra-Amylin NASH C57BL/6 mouse model of MASH at 200 mg/kg, po; format: functional, organism-based; outline: as §3
Mus musculus [13] = assay: Anti-obesity activity in diet-induced Gubra-Amylin NASH C57BL/6 mouse model of MASH assessed as decrease in plasma ALT level at 200 mg/kg, po for 4 weeks; format: functional, organism-based
Outline: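 GAN-diet male C57BL/6 mice given compound admixed in diet at 200 mg/kg daily for 4 weeks. Terminal EDTA plasma taken by cardiac puncture under isoflurane. ALT activity measured by kit assay, samples diluted 1:8 in ALT assay buffer.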

L6 [14] = assay: Induction of oxygen consumption rate in rat L6 cells at 10 uM measured for 90 mins in presence of oligomycin by Seahorse assay; format: functional, cell-based
Outline: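 L6 myoblasts in unbuffered DMEM with pyruvate and glutamine (pH 7.4) on Seahorse XF. Mitochondrial stress test: oligomycin 1 µM or vehicle injected, then compound at 10 µM, then antimycin A 10 µM plus rotenone 1 µM at set times. n = 3 wells per condition, mean ± SEM.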

Mus musculus [15] = assay: Anti-obesity activity in diet-induced Gubra-Amylin NASH C57BL/6 mouse model of MASH assessed at 200 mg/kg, po for 4 weeks by EchoMRI analysis
Mus musculus [16] = assay: Anti-obesity activity in diet-induced Gubra-Amylin NASH C57BL/6 mouse model of MASH assessed as decrease in liver triglyceride level at 200 mg/kg, po for 4 weeks; format: functional, organism-based
Outline: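 GAN-diet male C57BL/6 mice dosed 200 mg/kg daily in food for 4 weeks. Liver harvested at end, frozen in liquid nitrogen, lipid extracted. Extract heated 10 min at 37 °C, then triglyceride measured by colorimetric assay and normalized to initial grams extracted.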

[17] = Induction of oxygen consumption rate in rat L6 cells assessed as increase in respiration at 10 uM measured for 90 mins in presence of BAM15 by Seahorse assay relative to control; format: functional; details: 1.5 h

EC50 [2] | SMILES | Activity (L6 [1]) | other results
Not_active | Oc1c(Nc2ccc(-c3cc(F)ccc3F)cc2)cnc2nonc12 | inactive | 
Not_active | Oc1c(Nc2ccc(F)nc2)cnc2nonc12 | inactive | 
Not_active | Oc1c(Nc2ccc(-c3ccc(C(F)(F)F)cc3)cc2)cnc2nonc12 | inactive | 
Not_active | CC1(C)c2ccccc2-c2ccc(Nc3cnc4nonc4c3O)cc21 | inactive | 
Not_active | Oc1c(Nc2ccc(-c3cccc(Cl)c3Cl)cc2)cnc2nonc12 | inactive | 
Not_active | CC(=O)c1ccc(Nc2cnc3nonc3c2O)cc1 | inactive | 
 | Oc1c(Nc2ccc(-c3ccc(F)cc3)cc2)cnc2nonc12 |  | Activity [3]: 60%
 | CCCCc1ccc(Nc2cnc3nonc3c2O)cc1 |  | EC50 ([2]; read-out: EC50): 1 µM
 | Oc1c(Nc2cccc(-c3ccccc3)c2)cnc2nonc12 |  | Activity [3]: 20%; EC50 ([2]; read-out: EC50): 6 µM
 | Oc1c(Nc2ccc(-c3cccc(Cl)c3)cc2)cnc2nonc12 |  | Activity [4]: Non-toxic; Activity (Mus musculus [5]): Active; The Occurence Is Due To Decreased Hepatic Steatosis; Activity [6]: Non-toxic; Activity (Mus musculus [7]): Active; Activity Of Drug Indicates Improved Body Composition; Activity (Mus musculus [8]): inactive; Activity [9]: Non-toxic; Activity [10]: Non-toxic; Activity (Mus musculus [11]): Not active; No Significant Change In Liver Mass Was Observed But Showed Improvements In Fatty Liver Disease Phenotypes; Activity (Mus musculus [12]): inactive; Activity (Mus musculus [13]): Active; Activity (L6 [14]): Active; Action Of Drug Suggests Proton Transport Into Matrix Independent Of Atp Synthase; Activity Of Drug Requires Electron Transport Chain Activity; Activity (Mus musculus [15]): Active; Activity (Mus musculus [16]): Active; Activity [17]: 300%
Not_active | Oc1c(Nc2ccccc2-c2ccccc2)cnc2nonc12 | inactive | 
Not_active | Oc1c(Nc2ccc(-c3ccccc3F)cc2)cnc2nonc12 | inactive | 
Not_active | Oc1c(Nc2ccc(C(F)(F)F)nc2)cnc2nonc12 | inactive | 
 | Oc1c(Nc2ccc(-c3ccc(Cl)cc3)cc2)cnc2nonc12 |  | Activity [3]: 57%
Not_active | Oc1c(Nc2ccc(-c3ccc(F)c(F)c3)cc2)cnc2nonc12 | inactive | 
 | CC(C)(C)Oc1ccc(Nc2cnc3nonc3c2O)cc1 |  | Activity [3]: 20%; EC50 ([2]; read-out: EC50): 6 µM
Not_active | N#Cc1ccc(Nc2cnc3nonc3c2O)cc1 | inactive | 
Not_active | Oc1c(Nc2ccc(-c3cccc(F)c3F)cc2)cnc2nonc12 | inactive | 
Not_active | Oc1c(-c2ccc(-c3ccc(F)cc3)cc2)cnc2nonc12 | inactive | 
